What was measured:
Type in all cases: functional
NCI-H23 = test: Growth inhibition of human NCI-H23 cells after 48 hrs by sulforhodamine B assay; conditions: NCI-H23, 48 h
Method in brief: (§1)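 NCI-60 panel screen by SRB assay (Rubinstein method). Percentage growth taken from optical density of SRB colour, read before and 48 hrs after exposure to compound or vehicle control. All analogues first screened at 10^-5 M. Analogues giving 60% growth inhibition at that level in at least eight lines then went to a five-concentration dose-response study.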

[1] = Growth inhibition of human HCT116 cells after 48 hrs by sulforhodamine B assay; conditions: HCT-116, 48 h; method in brief: as §1
[2] = Growth inhibition of human OVCAR3 cells after 48 hrs by sulforhodamine B assay; conditions: OVCAR-3, 48 h
Method in brief: (§2)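 NCI-60 sulforhodamine B screen. Compounds were first tested at a single dose of 10⁻⁵ M; hits, defined as ≥60% growth inhibition in at least eight lines, went on to a five-concentration dose–response. SRB optical density was read before and 48 h after exposure to compound or vehicle. Percentage growth was calculated from OD.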

[3] = Growth inhibition of human IGROV1 cells after 48 hrs by sulforhodamine B assay; conditions: IGROV-1, 48 h; method in brief: as §1
[4] = Growth inhibition of human SF268 cells after 48 hrs by sulforhodamine B assay; conditions: SF-268, 48 h; method in brief: as §1
786-0 = test: Growth inhibition of human 786-0 cells after 48 hrs by sulforhodamine B assay; conditions: 786-0, 48 h; method in brief: as §1
[5] = Growth inhibition of human SF295 cells after 48 hrs by sulforhodamine B assay; conditions: SF-295, 48 h; method in brief: as §1
[6] = Growth inhibition of human COLO205 cells after 48 hrs by sulforhodamine B assay; conditions: COLO 205, 48 h; method in brief: as §1
[7] = Growth inhibition of human RPMI8226 cells after 48 hrs by sulforhodamine B assay; conditions: RPMI-8226, 48 h; method in brief: as §1
A498 = test: Growth inhibition of human A498 cells after 48 hrs by sulforhodamine B assay; conditions: A498, 48 h; method in brief: as §2
K562 = test: Growth inhibition of human K562 cells after 48 hrs by sulforhodamine B assay; conditions: K562, 48 h; method in brief: as §1
U-251 = test: Growth inhibition of human U251 cells after 48 hrs by sulforhodamine B assay; conditions: U-251, 48 h; method in brief: as §1
[8] = Growth inhibition of human LOXIMVI cells after 48 hrs by sulforhodamine B assay; conditions: LOX IMVI; method in brief: as §1
SR = test: Growth inhibition of human SR cells after 48 hrs by sulforhodamine B assay; method in brief: as §1
SK-MEL-5 = test: Growth inhibition of human SK-MEL-5 cells after 48 hrs by sulforhodamine B assay; conditions: SK-MEL-5, 48 h; method in brief: as §1
[9] = Growth inhibition of human HCC2998 cells after 48 hrs by sulforhodamine B assay; conditions: HCC 2998, 48 h; method in brief: as §1
A549 = test: Growth inhibition of human A549/ATCC cells after 48 hrs by sulforhodamine B assay; conditions: A549, 48 h; method in brief: as §1
[10] = Growth inhibition of human HCT15 cells after 48 hrs by sulforhodamine B assay; conditions: HCT-15, 48 h; method in brief: as §1
CAKI-1 = test: Growth inhibition of human CAKI-1 cells after 48 hrs by sulforhodamine B assay; conditions: CAKI-1, 48 h; method in brief: as §1
[11] = Growth inhibition of human NCI-ADR-RES cells after 48 hrs by sulforhodamine B assay; method in brief: as §1
KM12 = test: Growth inhibition of human KM12 cells after 48 hrs by sulforhodamine B assay; conditions: KM12, 48 h; method in brief: as §1
[12] = Growth inhibition of human HOP92 cells after 48 hrs by sulforhodamine B assay; conditions: HOP-92, 48 h; method in brief: as §1
CCRF-CEM = test: Growth inhibition of human CCRF-CEM cells after 48 hrs by sulforhodamine B assay; method in brief: as §1
[13] = Growth inhibition of human SKOV3 cells after 48 hrs by sulforhodamine B assay; conditions: SK-OV-3, 48 h; method in brief: as §1
[14] = Growth inhibition of human PC3 cells after 48 hrs by sulforhodamine B assay; conditions: PC-3, 48 h; method in brief: as §1
[15] = Growth inhibition of human MOLT4 cells after 48 hrs by sulforhodamine B assay; conditions: MOLT-4, 48 h; method in brief: as §1
[16] = Growth inhibition of human SW620 cells after 48 hrs by sulforhodamine B assay; conditions: SW-620, 48 h; method in brief: as §1
[17] = Growth inhibition of human SNB75 cells after 48 hrs by sulforhodamine B assay; conditions: SNB-75, 48 h; method in brief: as §1
HT-29 = test: Growth inhibition of human HT-29 cells after 48 hrs by sulforhodamine B assay; conditions: HT-29, 48 h; method in brief: as §1
ACHN = test: Growth inhibition of human ACHN cells after 48 hrs by sulforhodamine B assay; method in brief: as §1
MDA-MB-468 = test: Growth inhibition of human MDA-MB-468 cells after 48 hrs by sulforhodamine B assay; conditions: MDA-MB-468, 48 h; method in brief: as §1
MDA-MB-231 = test: Growth inhibition of human MDA-MB-231 cells after 48 hrs by sulforhodamine B assay; conditions: MDA-MB-231, 48 h; method in brief: as §1
SK-MEL-2 = test: Growth inhibition of human SK-MEL-2 cells after 48 hrs by sulforhodamine B assay; conditions: SK-MEL-2, 48 h; method in brief: as §1
MCF7 = test: Growth inhibition of human MCF7 cells after 48 hrs by sulforhodamine B assay; conditions: MCF7, 48 h; method in brief: as §1
[18] = Growth inhibition of human HL-60(TB) cells after 48 hrs by sulforhodamine B assay; conditions: HL-60, 48 h; method in brief: as §1
NCI-H460 = test: Growth inhibition of human NCI-H460 cells after 48 hrs by sulforhodamine B assay; conditions: NCI-H460, 48 h; method in brief: as §1
[19] = Growth inhibition of human HOP62 cells after 48 hrs by sulforhodamine B assay; conditions: HOP-62, 48 h; method in brief: as §1
[20] = read-out: LD50 (the source's name)

Clc1ccc(-c2n[nH]nc2-c2ccccn2)c(Cl)c1
GI50 (NCI-H23): 9.13 µM
LC50 (concentration giving 50% cell kill) (NCI-H23; read-out: LD50): > 100 µM
GI50 [1]: 2.89 µM
CC50 [1, 20]: > 100 µM
GI50 [2]: 3.38 µM
LC50 (concentration giving 50% net cell kill) ([2]; read-out: LD50): > 100 µM
GI50 [3]: 5.94 µM
CC50 [3, 20]: > 100 µM
GI50 [4]: 7.36 µM
CC50 [4, 20]: > 100 µM
GI50 (786-0): 2.75 µM
LC50 (concentration killing 50% of cells) (786-0; read-out: LD50): > 100 µM
GI50 [5]: 3.01 µM
CC50 [5, 20]: > 100 µM
GI50 [6]: 2.89 µM
CC50 [6, 20]: > 100 µM
GI50 [7]: 10.7 µM
CC50 [7, 20]: > 100 µM
GI50 (A498): 3.18 µM
LC50 (50% net cell kill) (A498; read-out: LD50): > 100 µM
GI50 (K562): 5.5 µM
CC50 (K562; [20]): > 100 µM
GI50 (U-251): 5.35 µM
CC50 (U-251; [20]): > 100 µM
GI50 [8]: 4.83 µM
CC50 [8, 20]: > 100 µM
GI50 (SR): 5.43 µM
LC50 (concentration giving 50% net cell kill) (SR; read-out: LD50): > 100 µM
GI50 (SK-MEL-5): 7.89 µM
CC50 (SK-MEL-5; [20]): > 100 µM
GI50 [9]: 9.16 µM
CC50 [9, 20]: > 100 µM
GI50 (A549): 4.85 µM
CC50 (A549; [20]): > 100 µM
GI50 [10]: 2.93 µM
CC50 [10, 20]: > 100 µM
GI50 (CAKI-1): 8.42 µM
CC50 (CAKI-1; [20]): > 100 µM
GI50 [11]: 3.92 µM
CC50 [11, 20]: > 100 µM
GI50 (KM12): 6.87 µM
LC50 (concentration killing 50% of cells) (KM12; read-out: LD50): > 100 µM
GI50 [12]: 3.28 µM
CC50 [12, 20]: > 100 µM
GI50 (CCRF-CEM): 3.38 µM
LC50 (concentration killing 50% of cells) (CCRF-CEM; read-out: LD50): > 100 µM
GI50 [13]: 2.72 µM
LC50 (concentration killing 50% of cells) ([13]; read-out: LD50): > 100 µM
GI50 [14]: 4.5 µM
CC50 [14, 20]: > 100 µM
GI50 [15]: 4.23 µM
CC50 [15, 20]: > 100 µM
GI50 [16]: 4.4 µM
LD50 (concentration killing 50% of cells) [16]: > 100 µM
GI50 [17]: 1.58 µM
CC50 [17, 20]: > 100 µM
GI50 (HT-29): 4.56 µM
LC50 (concentration killing 50% of cells) (HT-29; read-out: LD50): > 100 µM
GI50 (ACHN): 1.75 µM
CC50 (ACHN; [20]): > 100 µM
GI50 (MDA-MB-468): 3.2 µM
CC50 (MDA-MB-468; [20]): > 100 µM
GI50 (MDA-MB-231): 5.89 µM
CC50 (MDA-MB-231; [20]): > 100 µM
GI50 (SK-MEL-2): 6.52 µM
CC50 (SK-MEL-2; [20]): > 100 µM
GI50 (MCF7): 2.58 µM
CC50 (MCF7; [20]): > 100 µM
GI50 [18]: 5.75 µM
CC50 [18, 20]: > 100 µM
GI50 (NCI-H460): 3.67 µM
CC50 (NCI-H460; [20]): > 100 µM
GI50 [19]: 5.32 µM
LC50 (concentration killing 50% of cells) ([19]; read-out: LD50): > 100 µM

Source: ChEMBL document CHEMBL3739417, “Synthesis and biological evaluation of novel 4,5-disubstituted 2H-1,2,3-triazoles as cis-constrained analogues of combretastatin A-4” (2015)
